# Most compounds without a hit are left out; they make up all but 3.9% or so of the library.
# CHOP UPR activ – activators of apoptotic CHOP UPR arm, primary screen, cell-based, CHO-CHOP luciferase reporter, luminescence, uHTS; UPR activation; percent of tunicamycin response over DMSO baseline; activation, % at 10 µM; hit rate 0.34% among 330,000; AID 449763, 2010;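 active = at 10 µM dose, activation of 40% or more, normalized to positive control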;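 note: 100% = tunicamycin at 10 µg/mL and 0% = DMSO alone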
#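 Assay system: CHO cells with stable CHOP pathway luciferase reporter; Buffer or medium: F12 plus 10% serum; Times: 16-18 h cell attachment, then 6 h compound exposure, 37 °C; Signal: luciferase luminescence; Read-out basis: percent activation relative to tunicamycin control; Control set: tunicamycin high control, DMSO low control.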
# XBP1 UPR activ – activators of adaptive XBP1 UPR arm, primary screen, cell-based, CHO-XBP1 luciferase reporter, luminescence, uHTS; IRE1-XBP1 UPR activation; percent of tunicamycin response, DMSO as zero; hit rate 0.33% among 330,000; activation, % at 20 µM; AID 463104, 2010;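 active = versus positive control, 20 µM dose yields 30% or more activation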;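 note: 100% = tunicamycin at 10 µg/mL and 0% = DMSO only wells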
#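 assay system = CHO-XBP1 luciferase reporter cells | amount = 1000 cells/well | buffer or medium = F12 plus 10% FBS | compound dosing = single point, 20 µM final compound, 1% DMSO | incubation = 16-18 h cell attachment at 37 °C, then 6 h compound exposure | detection = Steady-Glo luminescence read | controls = tunicamycin 10 µg/mL and vehicle-only wells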
# Jurkat NFkB inh – inhibitors of induced NF-kB luciferase reporter, primary screen, TCR NF-kB activation inhibitor project, cell-based, luminescence, uHTS. hit rate 0.53% among 330,000. inhibition, % at 4 µM. Jurkat, PMA/ionomycin-induced NF-kB luciferase reporter; in the data active = inhibition above about 50%
# CHOP inh – inhibitors of CHOP promoter induction, primary screen, cell-based, unfolded protein response, luciferase reporter; hit rate 3.8% among 220,000; AID 2732, 2010; inhibition, % at 10 µM; CHO-K1 CHOP-promoter luciferase, tunicamycin-induced, 15-18 h;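 active = compounds that reduced the stress-induced luciferase reporter signal by more than about 70% of percent inhibition, limit read from the data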;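 note: 0% = tunicamycin plus vehicle and 100% = wells without tunicamycin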
# 697 NFkB inh – inhibitors of PMA/ionomycin-induced NF-kB reporter, 697 cells, primary screen, B-cell NF-kB inhibitor project, cell-based, luminescence, uHTS. 697 B-cell NF-kB luciferase reporter, 16 h. AID 435022, 2010. inhibition, % at 4 µM. hit rate 0.33% among 330,000; in the data active = inhibition above about 35%
# Gli-Sufu antag – Gli-Sufu pathway antagonists, primary screen, luciferase luminescence, Sufu-KO-LIGHT cells, uHTS; Sufu-KO-LIGHT fibroblasts, Gli luciferase reporter luminescence; inhibition, % at 5 µM; hit rate 0.74% among 340,000; AID 588413, 2011;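 active = inhibition above about 55%, limit read from the data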;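 note: 0% = DMSO-treated cells and 100% = wells with medium but no cells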
# Starred values were filed as active, the others as inactive; · = no result given; ! = not active in a repeat.
SMILES,CHOP UPR activ,XBP1 UPR activ,Jurkat NFkB inh,CHOP inh,697 NFkB inh,Gli-Sufu antag
CCOC(=O)c1ccccc1NC(=O)c1cncc(Br)c1,·,·,·,73*,·,-4
CCCC(=O)Nc1nc2ccc3nc(C)sc3c2s1,5,-1,-10,75*,-13,6
Cc1ccc(C2(C)NC(=O)N(CC(=O)NC3CCCCC3)C2=O)cc1 (centres undefined),-1,2,-8,·,15,-10
Cc1cc(C)nc(N/N=C/C2=C(O)CC(c3ccc(F)cc3)CC2=O)n1 (centres undefined),11,-3,9,75*,-17,45
Cc1ccc(NC(=O)Cn2cncc2-c2ccc([N+](=O)[O-])cc2)cc1C,-1,3,-24,81*,-27,-6
COc1ccc(S(=O)(=O)NCC2CCC(C(=O)NCCCN3CCCC3=O)CC2)cc1 (centres undefined),2,-3,17,·,-30,30
CCCCN(C(=O)C1CSC2(C)CCC(=O)N12)c1c(N)n(CC(C)C)c(=O)[nH]c1=O (centres undefined),0,-2,15,·,19,-7
Oc1nc(Nc2ccc(F)cc2)sc1/C=C1\C=Nc2ccccc21,-1,1,-17,7,-9,-13
CCOC(=O)C1=C(N)OC2=C(C(=O)CC(C)(C)C2)C1C1CCCCC1 (centres undefined),-1,0,-4,96*,-5,4
O=C(NC1CCCN(Cc2ccc(Cl)cc2)C1)c1c(F)cccc1F (centres undefined),-1,-2,-5,·,5,13
COc1cc(OC)c(C2Nc3cccc4cccc(c34)N2)c(OC)c1,-1,13,4,·,-39,2
Cc1cnc(NC(=O)c2ccc(-c3ccc([N+](=O)[O-])cc3)o2)s1,0,2,28,·,6,7
CCN=C(Nc1cccc(F)c1)SC1CC(=O)N(c2ccc(OC)cc2)C1=O (centres undefined),0,-3,-34,90*,-26,8
CC(C)(C)SCCNC(=O)COc1ccc(Cl)cc1,-1,-4,-23,13,-61,-10
CCc1c(C#N)c(SCCC(=O)Nc2ccc(C)cc2)nc2c1C(=O)CC(C)(C)C2,-4,-6,-10,85*,3,3
Cc1cccc(NC(=O)c2cccc(S(=O)(=O)N3CCc4ccccc4C3)c2)n1,-4,-1,-9,·,10,-11
O=C(Cc1cccs1)Nc1nnc(SCc2ccc(Br)cc2)s1,-1,0,-5,76*,11,-11
Cc1ccc(-n2ncc3c(=O)n(CC(=O)N4CCN(c5ccccc5)CC4)cnc32)cc1,0,-2,-2,82*,-6,5
COc1ccc(NC(=O)C2CCCN2C(=O)NCc2ccccc2)c(OC)c1 (centres undefined),1,1,-4,0,-9,5
Cc1cc(NC(=O)c2ccccc2)c(Cl)cc1N,-4,-10,-28,72*,11,27
O=C(Nc1ccc(S(=O)(=O)Nc2cnc3ccccc3n2)cc1)c1ccc([N+](=O)[O-])cc1Cl,3,-5,0,·,-1,-6
O/N=C/c1ccccc1OCc1ccc(Cl)cc1,6,2,-49,76*,-51,-55
CCCCOc1ccc(CSCCN)cc1Cl,4,0,-17,73*,17,39
Cc1ccc(Cl)cc1NC(=O)COC(=O)C12CC3CC(CC(C3)C1)C2,3,1,4,79*!,5,8
O=C1C2C=CC=CC2=NC(=S)N1CCN1CCC(=C(c2ccc(F)cc2)c2ccc(F)cc2)CC1 (centres undefined),·,·,·,-1,·,·
SMILES,CHOP UPR activ,XBP1 UPR activ,Jurkat NFkB inh,CHOP inh,697 NFkB inh,Gli-Sufu antag
CCC(C)c1ccc(NC(=S)NCCn2cc(Br)cn2)cc1 (centres undefined),0,-3,6,72*,4,1
Cc1cccc(NC(=O)CSc2nc3nc4c(cc3c(=O)n2-c2ccccc2)CCCC4)c1,5,2,-4,80*,-4,22
COc1ccc(NC(=O)/C(=C\c2ccccc2)NC(=O)c2ccco2)cc1,-1,-4,12,·,11,0
CCOC(=O)c1[nH]c2ccc(OCC)cc2c1NC(=O)CN1CCCC(C)C1 (centres undefined),2,-3,-14,-4,-35,4
CCC(=O)NC(Cc1ccccc1)c1nc2ccccc2[nH]1 (centres undefined),3,-5,-13,·,3,4
O=C(CN1C(=O)/C(=C\c2ccc(F)cc2)Oc2ccccc21)N1CCN(c2ccccn2)CC1,6,19,11,90*,-2,-1
CC1(C)SC(=S)N(NC(=O)Nc2cccc3ccccc23)C1N(O)C(=O)Nc1ccccc1 (centres undefined),2,4,12,100*,8,-6
COc1ccc(CN(C)C(=O)c2ccc(NS(=O)(=O)c3ccc(C)c([N+](=O)[O-])c3)cc2)c(OC)c1OC,-1,-1,14,·,-9,7
CCC1CCCCN1Cc1nc2c(c(=O)n(C)c(=O)n2C)n1CCC(C)C (centres undefined),2,-2,11,·,-19,10
CCCc1nc(NC(C)=O)c(C#N)c(-c2ccco2)c1CC,-2,-2,9,0,14,-2
O=C(CSc1ncnc2c1cnn2-c1ccc(Cl)cc1)NCc1ccc2c(c1)OCO2,3,0,-1,72*,-33,-9
CC1=C(C(=O)Nc2cc(-c3cccc(F)c3)[nH]n2)C2(CCCCC2)OC1=O,1,-2,-3,82*,-19,3
CC1=C(C(=O)Nc2ccc(C)cc2C)C(c2cccc([N+](=O)[O-])c2)n2nc(C(=O)OC(C)C)nc2N1 (centres undefined),0,-1,-63,27,-133,-3
Cc1sc2nc(CSc3ccccc3)nc(N3CCOCC3)c2c1C,-2,3,2,72*,-25,8
O=c1cc(NS(=O)(=O)c2ccccc2)nc(SCc2c(Cl)cccc2Cl)[nH]1,5,-2,-10,80*,-7,-6
CCCCC1CCC(C(=O)NCc2ccc3c(c2)OCO3)CC1 (centres undefined),-1,-1,8,83*,14,-5
CCOC(=O)C1=C(C)NC(=S)NC1c1ccc(-c2cccc(Cl)c2C)o1 (centres undefined),-5,-3,6,75*,-1,-29
CCN(CC(=O)Nc1ccccc1C(F)(F)F)C(=O)CN1C(=O)NC(C)(c2ccc3ccccc3c2)C1=O (centres undefined),·,·,·,·,·,0
CC1C(c2ccccc2)N(C)C(c2ccccc2)CC1(O)c1ccccc1 (centres undefined),-1,5,22,85*,11,-4
CCCCN1C2=NCCCN2c2ccccc21,1,-1,-3,0,1,11
COC(=O)c1ccc(COc2cc(C)ccc2C)o1,5,4,-35,·,29,-15
CCOc1ccc(-c2[nH]ncc2Oc2ccccc2OC)c(O)c1,0,-2,0,82*,5,1
NC(=O)CC(NC(=O)Cc1ccc(Br)cc1)c1ccc(N2CCN(c3ccc(F)cc3)CC2)c([N+](=O)[O-])c1 (centres undefined),-2,-5,19,85*,-9,-29
O=C(CSCc1ccc(Cl)cc1)N/N=C/c1ccc(Cl)cc1Cl,0,0,-16,91*,1,2

# Assay outcomes: PubChem, several laboratories
